Measured values: ChEMBL document CHEMBL1926577, “Novel 1,3,4-heterodiazole analogues: synthesis and in-vitro antitumor activity” (2012)

Legend:
Format in all cases: functional
CCRF-CEM = assay: Growth inhibition of human CCRF-CEM cells at 10 uM after 48 hrs by coulter counter method; details: read-out: GI
Outline: (§1)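 NCI 60-cell-line panel, single dose. Compound dissolved first in DMSO, then diluted in phosphate-buffered saline so that every final dilution held under 1% DMSO. Duplicate wells received cells at 6 × 10⁴ cells/ml. Controls held PBS/DMSO at the same dilution. Plates were incubated 48 h at 37 °C under 5% CO₂. Cells were then diluted 10-fold in saline and counted on a Coulter counter, with counts corrected for the dilution. Results are given as percent growth inhibition.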

HL-60(TB) = assay: Growth inhibition of human HL-60(TB) cells at 10 uM after 48 hrs by coulter counter method; details: HL-60, 48 h, read-out: GI
Outline: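 Single-dose screen on the NCI 60-line panel (leukemia subpanel). Compound is dissolved in DMSO and diluted in PBS, with final DMSO below 1%. Duplicate wells hold 6 × 10⁴ cells/ml at 37 °C, 5% CO₂, for 48 h. Cells are counted by Coulter counter after 10-fold saline dilution. Read-out is percent growth versus PBS/DMSO controls, expressed as % growth inhibition.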

K562 = assay: Growth inhibition of human K562 cells at 10 uM after 48 hrs by coulter counter method; details: K562, 48 h, read-out: GI; outline: as §1
MOLT-4 = assay: Growth inhibition of human MOLT4 cells at 10 uM after 48 hrs by coulter counter method; details: MOLT-4, 48 h, read-out: GI; outline: as §1
RPMI-8226 = assay: Growth inhibition of human RPMI8226 cells at 10 uM after 48 hrs by coulter counter method; details: RPMI-8226, 48 h, read-out: GI; outline: as §1
SR = assay: Growth inhibition of human SR cells at 10 uM after 48 hrs by coulter counter method; details: read-out: GI; outline: as §1
A549 = assay: Growth inhibition of human A549 cells at 10 uM after 48 hrs by coulter counter method; details: A549, 48 h, read-out: GI; outline: as §1
EKVX = assay: Growth inhibition of human EKVX cells at 10 uM after 48 hrs by coulter counter method; details: read-out: GI; outline: as §1
NCI-H226 = assay: Growth inhibition of human NCI-H226 cells at 10 uM after 48 hrs by coulter counter method; details: NCI-H226, 48 h, read-out: GI; outline: as §1
NCI-H23 = assay: Growth inhibition of human NCI-H23 cells at 10 uM after 48 hrs by coulter counter method; details: NCI-H23, 48 h, read-out: GI; outline: as §1
NCI-H322M = assay: Growth inhibition of human NCI-H322M cells at 10 uM after 48 hrs by coulter counter method; details: read-out: GI; outline: as §1
NCI-H522 = assay: Growth inhibition of human NCI-H522 cells at 10 uM after 48 hrs by coulter counter method; details: NCI-H522, 48 h, read-out: GI; outline: as §1
HCT-116 = assay: Growth inhibition of human HCT116 cells at 10 uM after 48 hrs by coulter counter method; details: HCT-116, 48 h, read-out: GI; outline: as §1
HCT-15 = assay: Growth inhibition of human HCT15 cells at 10 uM after 48 hrs by coulter counter method; details: HCT-15, 48 h, read-out: GI; outline: as §1
HT-29 = assay: Growth inhibition of human HT-29 cells at 10 uM after 48 hrs by coulter counter method; details: HT-29, 48 h, read-out: GI; outline: as §1
KM12 = assay: Growth inhibition of human KM12 cells at 10 uM after 48 hrs by coulter counter method; details: KM12, 48 h, read-out: GI; outline: as §1
SF-268 = assay: Growth inhibition of human SF268 cells at 10 uM after 48 hrs by coulter counter method; details: SF-268, 48 h, read-out: GI; outline: as §1
SF-295 = assay: Growth inhibition of human SF295 cells at 10 uM after 48 hrs by coulter counter method; details: SF-295, 48 h, read-out: GI; outline: as §1
SNB-19 = assay: Growth inhibition of human SNB19 cells at 10 uM after 48 hrs by coulter counter method; details: SNB-19, 48 h, read-out: GI; outline: as §1
SNB-75 = assay: Growth inhibition of human SNB75 cells at 10 uM after 48 hrs by coulter counter method; details: SNB-75, 48 h, read-out: GI; outline: as §1
U-251 = assay: Growth inhibition of human U251 cells at 10 uM after 48 hrs by coulter counter method; details: U-251, 48 h, read-out: GI; outline: as §1
LOX IMVI = assay: Growth inhibition of human LOXIMVI cells at 10 uM after 48 hrs by coulter counter method; details: read-out: GI; outline: as §1
Malme-3M = assay: Growth inhibition of human MALME-3M cells at 10 uM after 48 hrs by coulter counter method; details: read-out: GI; outline: as §1
M14 = assay: Growth inhibition of human M14 cells at 10 uM after 48 hrs by coulter counter method; details: M14, 48 h, read-out: GI; outline: as §1
MDA-MB-435 = assay: Growth inhibition of human MDA-MB-435 cells at 10 uM after 48 hrs by coulter counter method; details: MDA-MB-435, 48 h, read-out: GI; outline: as §1
SK-MEL-2 = assay: Growth inhibition of human SK-MEL-2 cells at 10 uM after 48 hrs by coulter counter method; details: SK-MEL-2, 48 h, read-out: GI; outline: as §1
SK-MEL-28 = assay: Growth inhibition of human SK-MEL-28 cells at 10 uM after 48 hrs by coulter counter method; details: SK-MEL-28, 48 h, read-out: GI; outline: as §1
SK-MEL-5 = assay: Growth inhibition of human SK-MEL-5 cells at 10 uM after 48 hrs by coulter counter method; details: SK-MEL-5, 48 h, read-out: GI; outline: as §1
UACC-257 = assay: Growth inhibition of human UACC257 cells at 10 uM after 48 hrs by coulter counter method; details: UACC-257, 48 h, read-out: GI; outline: as §1
UACC-62 = assay: Growth inhibition of human UACC62 cells at 10 uM after 48 hrs by coulter counter method; details: UACC-62, 48 h, read-out: GI; outline: as §1
IGROV-1 = assay: Growth inhibition of human IGROV1 cells at 10 uM after 48 hrs by coulter counter method; details: IGROV-1, 48 h, read-out: GI; outline: as §1
OVCAR-8 = assay: Growth inhibition of human OVCAR8 cells at 10 uM after 48 hrs by coulter counter method; details: OVCAR-8, 48 h, read-out: GI; outline: as §1
NCI/ADR-RES = assay: Growth inhibition of human NCI/ADR-RES cells at 10 uM after 48 hrs by coulter counter method; details: read-out: GI; outline: as §1
786-0 = assay: Growth inhibition of human 786-0 cells at 10 uM after 48 hrs by coulter counter method; details: 786-0, 48 h, read-out: GI; outline: as §1
A498 = assay: Growth inhibition of human A498 cells at 10 uM after 48 hrs by coulter counter method; details: A498, 48 h, read-out: GI; outline: as §1
ACHN = assay: Growth inhibition of human ACHN cells at 10 uM after 48 hrs by coulter counter method; details: read-out: GI; outline: as §1
CAKI-1 = assay: Growth inhibition of human Caki1 cells at 10 uM after 48 hrs by coulter counter method; details: CAKI-1, 48 h, read-out: GI; outline: as §1
SN12C = assay: Growth inhibition of human SN12C cells at 10 uM after 48 hrs by coulter counter method; details: read-out: GI; outline: as §1
TK-10 = assay: Growth inhibition of human TK10 cells at 10 uM after 48 hrs by coulter counter method; details: TK-10, 48 h, read-out: GI; outline: as §1
UO-31 = assay: Growth inhibition of human UO31 cells at 10 uM after 48 hrs by coulter counter method; details: UO-31, 48 h, read-out: GI; outline: as §1
PC-3 = assay: Growth inhibition of human PC3 cells at 10 uM after 48 hrs by coulter counter method; details: PC-3, 48 h, read-out: GI; outline: as §1
MCF7 = assay: Growth inhibition of human MCF7 cells at 10 uM after 48 hrs by coulter counter method; details: MCF7, 48 h, read-out: GI; outline: as §1
BT-549 = assay: Growth inhibition of human BT549 cells at 10 uM after 48 hrs by coulter counter method; details: BT-549, 48 h, read-out: GI; outline: as §1
T47D = assay: Growth inhibition of human T47D cells at 10 uM after 48 hrs by coulter counter method; details: read-out: GI; outline: as §1
MDA-MB-468 = assay: Growth inhibition of human MDA-MB-468 cells at 10 uM after 48 hrs by coulter counter method; details: MDA-MB-468, 48 h, read-out: GI; outline: as §1

O=C1N=C2OC(c3ccccc3)=NN2C1=O
inhibition of growth at 10 µM (CCRF-CEM): < 10% | inhibition of growth at 10 µM (HL-60(TB)): < 10% | inhibition of growth at 10 µM (K562): < 10% | inhibition of growth at 10 µM (MOLT-4): < 10% | inhibition of growth at 10 µM (RPMI-8226): < 10% | inhibition of growth at 10 µM (SR): < 10% | inhibition of growth at 10 µM (A549): < 10% | inhibition of growth at 10 µM (EKVX): < 10% | inhibition of growth at 10 µM (NCI-H226): < 10% | inhibition of growth at 10 µM (NCI-H23): < 10% | inhibition of growth at 10 µM (NCI-H322M): 12.5% | inhibition of growth at 10 µM (NCI-H522): < 10% | inhibition of growth at 10 µM (HCT-116): < 10% | inhibition of growth at 10 µM (HCT-15): < 10% | inhibition of growth at 10 µM (HT-29): < 10% | inhibition of growth at 10 µM (KM12): < 10% | inhibition of growth at 10 µM (SF-268): < 10% | inhibition of growth at 10 µM (SF-295): < 10% | inhibition of growth at 10 µM (SNB-19): < 10% | inhibition of growth at 10 µM (SNB-75): < 10% | inhibition of growth at 10 µM (U-251): < 10% | inhibition of growth at 10 µM (LOX IMVI): < 10% | inhibition of growth at 10 µM (Malme-3M): < 10% | inhibition of growth at 10 µM (M14): < 10% | inhibition of growth at 10 µM (MDA-MB-435): < 10% | inhibition of growth at 10 µM (SK-MEL-2): < 10% | inhibition of growth at 10 µM (SK-MEL-28): < 10% | inhibition of growth at 10 µM (SK-MEL-5): < 10% | inhibition of growth at 10 µM (UACC-257): 15.2% | inhibition of growth at 10 µM (UACC-62): < 10% | inhibition of growth at 10 µM (IGROV-1): < 10% | inhibition of growth at 10 µM (OVCAR-8): < 10% | inhibition of growth at 10 µM (NCI/ADR-RES): < 10% | inhibition of growth at 10 µM (786-0): < 10% | inhibition of growth at 10 µM (A498): < 10% | inhibition of growth at 10 µM (ACHN): < 10% | inhibition of growth at 10 µM (CAKI-1): < 10% | inhibition of growth at 10 µM (SN12C): < 10% | inhibition of growth at 10 µM (TK-10): < 10% | inhibition of growth at 10 µM (UO-31): 20.5% | inhibition of growth at 10 µM (PC-3): < 10% | inhibition of growth at 10 µM (MCF7): < 10% | inhibition of growth at 10 µM (BT-549): < 10% | inhibition of growth at 10 µM (T47D): < 10% | inhibition of growth at 10 µM (MDA-MB-468): < 10%
